The target of data set [1] is T1, Zinc finger protein GLI1 (Homo sapiens) (UniProt P08151).
T1 sequence (whole entry): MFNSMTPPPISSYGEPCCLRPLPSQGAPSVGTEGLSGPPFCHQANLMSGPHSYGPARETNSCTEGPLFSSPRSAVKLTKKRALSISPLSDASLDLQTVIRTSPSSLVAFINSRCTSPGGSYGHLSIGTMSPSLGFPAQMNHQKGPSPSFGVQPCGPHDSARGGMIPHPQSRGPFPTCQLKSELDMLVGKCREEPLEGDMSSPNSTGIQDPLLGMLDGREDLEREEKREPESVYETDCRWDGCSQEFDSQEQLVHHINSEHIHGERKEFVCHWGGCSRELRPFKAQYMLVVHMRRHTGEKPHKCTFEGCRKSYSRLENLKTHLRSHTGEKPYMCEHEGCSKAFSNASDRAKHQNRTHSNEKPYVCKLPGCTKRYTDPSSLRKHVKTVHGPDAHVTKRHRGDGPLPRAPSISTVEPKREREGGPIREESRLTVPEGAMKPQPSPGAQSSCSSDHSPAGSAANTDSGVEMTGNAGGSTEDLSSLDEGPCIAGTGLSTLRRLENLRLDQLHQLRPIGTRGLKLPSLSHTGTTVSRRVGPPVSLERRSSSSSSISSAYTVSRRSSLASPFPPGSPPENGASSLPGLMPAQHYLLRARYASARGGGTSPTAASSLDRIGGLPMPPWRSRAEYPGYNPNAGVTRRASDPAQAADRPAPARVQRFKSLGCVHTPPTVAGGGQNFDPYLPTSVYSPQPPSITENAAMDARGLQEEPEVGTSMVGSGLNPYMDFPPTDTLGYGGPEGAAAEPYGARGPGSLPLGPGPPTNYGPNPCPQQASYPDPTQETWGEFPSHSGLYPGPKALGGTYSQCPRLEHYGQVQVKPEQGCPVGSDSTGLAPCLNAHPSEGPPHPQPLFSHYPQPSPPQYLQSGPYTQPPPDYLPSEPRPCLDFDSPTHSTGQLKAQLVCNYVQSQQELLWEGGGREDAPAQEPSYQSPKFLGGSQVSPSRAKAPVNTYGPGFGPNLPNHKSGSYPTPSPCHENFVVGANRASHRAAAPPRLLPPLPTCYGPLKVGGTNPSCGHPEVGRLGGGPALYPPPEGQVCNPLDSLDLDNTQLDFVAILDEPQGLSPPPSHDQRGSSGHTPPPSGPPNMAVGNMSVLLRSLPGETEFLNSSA
The data set is described as follows: Inhibition of exogenously transfected human Gli1-mediated transcriptional activity in mouse C3H10T1/2 cells at 40 uM after 24 hrs by luciferase reporter gene assay. In kind it is cell-based. As to conditions: C3H 10T1/2. Put shortly:
(§1)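 They were replated 18 h later, given compound or DMSO 6 h after plating, and exposed for 24 h at 37 °C, 5% CO2. Lysate was read by dual luciferase as firefly/Renilla, triplicate, DMSO = 0%. IC50 came from curve fitting.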

Data set [2] has as its system MDA-MB-231. The data set is described as follows: Cytotoxicity against human MDA-MB-231 cells at 40 uM/well after 68 hrs by alamar blue assay. In kind it is functional, cell-based. Put shortly: (§2)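 Cells plated in appropriate medium 24 h before compound. A 10 mM DMSO stock was diluted in EMEM to 160 µM (4×) and added in triplicate to a final 40 µM. Incubated 68 h at 37 °C, then Alamar Blue for 4 h at 37 °C. Fluorescence read at ex 510/em 590 nm. Viability taken relative to DMSO control wells.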
In general terms: The colour change of resazurin is a common sign of viable cells or microbes.

In data set [3] the target is T1, Zinc finger protein GLI1 (Homo sapiens). The data set can be described thus: Inhibition of exogenously transfected human Gli1-mediated transcriptional activity in mouse C3H10T1/2 cells at 20 uM after 24 hrs by luciferase reporter gene assay. The data set is classed as cell-based. As to conditions: C3H 10T1/2. Put shortly: as §1
(In a reporter assay the amount or activity of a reporter protein is the signal.)

The test system of data set [4] is HepG2. The data set can be described thus: Cytotoxicity against human HepG2 cells at 40 uM/well after 68 hrs by alamar blue assay. The data set is classed as functional, cell-based. Put shortly:
as §2

Data set [5] deals with Daoy. The data set is described as follows: Cytotoxicity against human DaOY cells at 40 uM/well after 68 hrs by alamar blue assay. In kind it is functional, cell-based. Put shortly: as §2
In data set [6] the test system is SJRH30. The data set can be described thus: Cytotoxicity against human Rh30 cells at 40 uM/well after 68 hrs by alamar blue assay. The data set is classed as functional, cell-based. In short, it runs like this:
as §2

Data set [7] has as its system LN-229. The data set is described as follows: Cytotoxicity against human LN229 cells at 40 uM/well after 68 hrs by alamar blue assay. In kind it is functional, cell-based. In short, it runs like this: as §2
The test system of data set [8] is Raji. The data set can be described thus: Cytotoxicity against human Raji cells at 40 uM/well after 68 hrs by alamar blue assay. The data set is classed as functional, cell-based. Put shortly:
as §2

Data set [9] deals with DU-145. The data set can be described thus: Cytotoxicity against human DU145 cells at 40 uM/well after 68 hrs by alamar blue assay. The data set is classed as functional, cell-based. In short, it runs like this: as §2
Data set [10] has as its system BJ. The data set is described as follows: Cytotoxicity against human TERT-immortalized human BJ cells at 40 uM/well after 68 hrs by alamar blue assay. The data set is classed as cell-based. In short, it runs like this:
as §2

Activity calls are given as the source filed them. The rule behind the calls is not given here.

For `C[C@H](C(=O)NCCc1ccccc1)c1cccc(C(=O)c2ccccc2)c1`, the inhibition result in data set [1] and in data set [3] was “Active” throughout. The result in data set [2], in [5], in data set [6], in data set [8] and in [9] was Active. Besides, the outcome in data set [4] and in [7] was inactive. In data set [10], the Activity entry is given as “Non-toxic”.
For the molecule `C[C@H](CNC(=O)c1ccc(O)cc1)c1cccc(C(=O)c2ccccc2)c1`, the inhibition result in [1] and in [3] was “Active” each time. For the same molecule, the outcome in data set [2], in data set [5], in data set [6], in data set [8] and in data set [9] was Active. In addition, the outcome in data set [4] and in data set [7] was inactive. For the same molecule, in data set [10], the Activity result was “Non-toxic”.
`COc1ccc(COC[C@@H](C)c2cccc(C(=O)c3ccccc3)c2)cc1`: the inhibition entry in [1] and in [3] was “inactive” throughout. Further, the result in data set [2], in [5], in data set [6], in data set [8] and in data set [9] was Active. Further, the result in [4] and in data set [7] was inactive. For the same molecule, the Activity result in data set [10] is reported as “Non-toxic”.
For `COc1ccc2[nH]cc(CC(=O)NCCc3ccc(O)cc3)c2c1`, the outcome in data set [2], in [5], in data set [6], in [8] and in data set [9] was Active. Moreover, the result in [4] and in data set [7] was inactive. Further, the Activity entry in data set [10] is listed as “Non-toxic”.
For `C[C@H](C(=O)Nc1ccc(O)cc1)c1cccc(C(=O)c2ccccc2)c1`, the inhibition entry in [1] and in data set [3] was “Active” in each case. Moreover, the outcome in data set [2], in [5], in data set [6], in data set [8] and in [9] was Active. Besides, the result in data set [4] and in data set [7] was inactive. In addition, in data set [10], the Activity result was “Non-toxic”.
In the case of `COc1ccc(C(=O)NC[C@@H](C)c2cccc(C(=O)c3ccccc3)c2)cc1`, the inhibition entry in data set [1] and in data set [3] was “Active” each time. Besides, the outcome in data set [2], in data set [5], in [6], in data set [8] and in [9] was Active. Further, the result in data set [4] and in [7] was inactive. Besides, the Activity result in [10] is given as “Non-toxic”.
With `C[C@H](C(=O)NCCc1ccccc1O)c1cccc(C(=O)c2ccccc2)c1`, the result in [2], in data set [5], in [6], in data set [8] and in data set [9] was Active. Further, the inhibition result in data set [3] is “Active”. In addition, the result in data set [4] and in data set [7] was inactive. The Activity result in [10] is recorded as “Non-toxic”.
`C[C@H](C(=O)NCCc1ccc(O)cc1)c1cccc(Cc2ccccc2)c1`: the outcome in data set [2], in [5], in [6], in [8] and in data set [9] was Active. Moreover, the outcome in data set [4] and in data set [7] was inactive. Besides, the Activity result in data set [10] is recorded as “Non-toxic”.
Regarding `O=C(Cc1ccc(Oc2ccccc2)cc1)NCCc1ccc(O)cc1`, the result in [2], in data set [5], in data set [6], in data set [8] and in data set [9] was Active. The outcome in [4] and in [7] was inactive. Besides, in data set [10], the Activity entry was “Non-toxic”.
In the case of `O=C(Cc1ccccc1Oc1ccccc1)NCCc1ccc(O)cc1`, the outcome in data set [2], in [5], in data set [6], in data set [8] and in [9] was Active. In addition, the result in [4] and in data set [7] was inactive. In [10], the Activity entry is “Non-toxic”.
With `CC(C(=O)NCCc1ccc(O)cc1)c1cccc(C(=O)c2ccccc2)c1` (racemic), the outcome in data set [2], in data set [5], in [6], in [8] and in data set [9] was Active. For the same molecule, the outcome in data set [4] and in [7] was inactive. Also, the Activity entry in [10] is recorded as “Non-toxic”.
`COc1ccc2cc([C@@H](C)C(=O)NCCc3ccc(O)cc3)ccc2c1`: the result in data set [2], in [5], in data set [6], in [8] and in data set [9] was Active. The result in data set [4] and in [7] was inactive. The Activity result in [10] is reported as “Non-toxic”.
Regarding `O=C(Cc1cccc(Oc2ccccc2)c1)NCCc1ccc(O)cc1`, the outcome in data set [2], in [5], in [6], in data set [8] and in data set [9] was Active. Further, the result in data set [4] and in data set [7] was inactive. For the same molecule, the Activity result in data set [10] was “Non-toxic”.
For the molecule `CC(C)Cc1ccc(C(C)C(=O)NCCc2ccc(O)cc2)cc1` (stereo unspecified), the outcome in [2], in data set [5], in data set [6], in [8] and in [9] was Active. The result in [4] and in data set [7] was inactive. The Activity result in [10] is “Non-toxic”.
For `C[C@H](C(=O)NCCc1ccc(O)cc1)c1cccc(C(O)c2ccccc2)c1` (stereo partly specified), the result in data set [2], in [5], in data set [6], in [8] and in [9] was Active. Further, the result in [4] and in [7] was inactive. The Activity result in data set [10] is “Non-toxic”.

The values are drawn from ChEMBL document CHEMBL1158464, “Structure-activity relationships and cancer-cell selective toxicity of novel inhibitors of glioma-associated oncogene homologue 1 (Gli1) mediated transcription” (J Med Chem, 2009).
